Test results as given in ChEMBL document CHEMBL3407460, “Synthesis of novel thiazole-based 8,9-dihydro-7H-pyrimido[4,5-b][1,4]diazepines as potential antitumor and antifungal agents” (2015).

Key:
Type in all cases: functional
K562 = assay: Antitumor activity against human K562 cells after 48 hrs by Sulforhodamine B assay; conditions: K562, 48 h
Procedure, shortened: (§1)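 NCI 60-cell-line screen. Secondary five-dose test at 100, 10, 1.0, 0.1 and 0.01 µM with continuous drug exposure for 48 h. Cell growth was estimated by sulforhodamine B protein staining. […] LC50 was also reported.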

[1] = Antitumor activity against human SF539 cells after 48 hrs by Sulforhodamine B assay; conditions: SF-539, 48 h; procedure, shortened: as §1
[2] = Antitumor activity against human PC3 cells after 48 hrs by Sulforhodamine B assay; conditions: PC-3, 48 h; procedure, shortened: as §1
[3] = Antitumor activity against human SF295 cells after 48 hrs by Sulforhodamine B assay; conditions: SF-295, 48 h; procedure, shortened: as §1
M14 = assay: Antitumor activity against human M14 cells after 48 hrs by Sulforhodamine B assay; conditions: M14, 48 h; procedure, shortened: as §1
MDA-MB-231 = assay: Antitumor activity against human MDA-MB-231 cells after 48 hrs by Sulforhodamine B assay; conditions: MDA-MB-231, 48 h; procedure, shortened: as §1
KM12 = assay: Antitumor activity against human KM12 cells after 48 hrs by Sulforhodamine B assay; conditions: KM12, 48 h; procedure, shortened: as §1
NCI-H522 = assay: Antitumor activity against human NCI-H522 cells after 48 hrs by Sulforhodamine B assay; conditions: NCI-H522, 48 h; procedure, shortened: as §1
DU-145 = assay: Antitumor activity against human DU145 cells after 48 hrs by Sulforhodamine B assay; conditions: DU-145, 48 h; procedure, shortened: as §1
SR = assay: Antitumor activity against human SR cells after 48 hrs by Sulforhodamine B assay; procedure, shortened: as §1
[4] = Antitumor activity against human NCI-ADR-RES cells after 48 hrs by Sulforhodamine B assay; procedure, shortened: as §1
NCI-H23 = assay: Antitumor activity against human NCI-H23 cells after 48 hrs by Sulforhodamine B assay; conditions: NCI-H23, 48 h; procedure, shortened: as §1
IGROV-1 = assay: Antitumor activity against human IGROV1 cells after 48 hrs by Sulforhodamine B assay; conditions: IGROV-1, 48 h; procedure, shortened: as §1
NCI-H460 = assay: Antitumor activity against human NCI-H460 cells after 48 hrs by Sulforhodamine B assay; conditions: NCI-H460, 48 h; procedure, shortened: as §1
Malme-3M = assay: Antitumor activity against human MALME-3M cells after 48 hrs by Sulforhodamine B assay; procedure, shortened: as §1
[5] = Antitumor activity against human BT549 cells after 48 hrs by Sulforhodamine B assay; conditions: BT-549, 48 h; procedure, shortened: as §1
[6] = Antitumor activity against human OVCAR8 cells after 48 hrs by Sulforhodamine B assay; conditions: OVCAR-8, 48 h; procedure, shortened: as §1
MDA-MB-435 = assay: Antitumor activity against human MDA-MB-435 cells after 48 hrs by Sulforhodamine B assay; conditions: MDA-MB-435, 48 h; procedure, shortened: as §1
NCI-H226 = assay: Antitumor activity against human NCI-H226 cells after 48 hrs by Sulforhodamine B assay; conditions: NCI-H226, 48 h; procedure, shortened: as §1
A549 = assay: Antitumor activity against human A549 cells after 48 hrs by Sulforhodamine B assay; conditions: A549, 48 h; procedure, shortened: as §1
[7] = Antitumor activity against human OVCAR3 cells after 48 hrs by Sulforhodamine B assay; conditions: OVCAR-3, 48 h; procedure, shortened: as §1
MDA-MB-468 = assay: Antitumor activity against human MDA-MB-468 cells after 48 hrs by Sulforhodamine B assay; conditions: MDA-MB-468, 48 h; procedure, shortened: as §1
[8] = Antitumor activity against human OVCAR5 cells after 48 hrs by Sulforhodamine B assay; conditions: OVCAR-5, 48 h; procedure, shortened: as §1
SNB-75 = assay: Antitumor activity against human SNB75 cells after 48 hrs by Sulforhodamine B assay; conditions: SNB-75, 48 h; procedure, shortened: as §1
[9] = Antitumor activity against human HCT15 cells after 48 hrs by Sulforhodamine B assay; conditions: HCT-15, 48 h; procedure, shortened: as §1
[10] = Antitumor activity against human HCT116 cells after 48 hrs by Sulforhodamine B assay; conditions: HCT-116, 48 h; procedure, shortened: as §1
SW-620 = assay: Antitumor activity against human SW620 cells after 48 hrs by Sulforhodamine B assay; conditions: SW-620, 48 h; procedure, shortened: as §1
SK-MEL-2 = assay: Antitumor activity against human SK-MEL-2 cells after 48 hrs by Sulforhodamine B assay; conditions: SK-MEL-2, 48 h; procedure, shortened: as §1
SF-268 = assay: Antitumor activity against human SF268 cells after 48 hrs by Sulforhodamine B assay; conditions: SF-268, 48 h; procedure, shortened: as §1
SNB-19 = assay: Antitumor activity against human SNB19 cells after 48 hrs by Sulforhodamine B assay; conditions: SNB-19, 48 h; procedure, shortened: as §1
[11] = Antitumor activity against human MOLT4 cells after 48 hrs by Sulforhodamine B assay; conditions: MOLT-4, 48 h; procedure, shortened: as §1
SK-MEL-28 = assay: Antitumor activity against human SK-MEL-28 cells after 48 hrs by Sulforhodamine B assay; conditions: SK-MEL-28, 48 h; procedure, shortened: as §1
[12] = Antitumor activity against human HOP92 cells after 48 hrs by Sulforhodamine B assay; conditions: HOP-92, 48 h; procedure, shortened: as §1
[13] = Antitumor activity against human HCC2998 cells after 48 hrs by Sulforhodamine B assay; conditions: HCC 2998, 48 h; procedure, shortened: as §1
[14] = Antitumor activity against human RPMI8226 cells after 48 hrs by Sulforhodamine B assay; conditions: RPMI-8226, 48 h; procedure, shortened: as §1
[15] = Antitumor activity against human SKOV3 cells after 48 hrs by Sulforhodamine B assay; conditions: SK-OV-3, 48 h; procedure, shortened: as §1
[16] = Antitumor activity against human UACC62 cells after 48 hrs by Sulforhodamine B assay; conditions: UACC-62, 48 h; procedure, shortened: as §1
[17] = Antitumor activity against human LOXIMVI cells after 48 hrs by Sulforhodamine B assay; conditions: LOX IMVI; procedure, shortened: as §1
HL-60(TB) = assay: Antitumor activity against human HL-60(TB) cells after 48 hrs by Sulforhodamine B assay; conditions: HL-60, 48 h; procedure, shortened: as §1
[18] = read-out: LC50 (the source's name)

Cc1ccc(C2=Nc3c(N)ncnc3NC(c3sc(Cl)nc3Cl)C2)cc1 (stereo not drawn)
GI50 (K562): 1.68 µM
CC50 (K562; [18]): > 100 µM
GI50 [1]: 2.69 µM
CC50 [1, 18]: 33.1 µM
GI50 [2]: 5.89 µM
CC50 [2, 18]: 73.1 µM
GI50 [3]: 3.06 µM
CC50 [3, 18]: 36.4 µM
GI50 (M14): 2.64 µM
CC50 (M14; [18]): 35.6 µM
GI50 (MDA-MB-231): 3.86 µM
LC50 (concentration killing 50% of cells) (MDA-MB-231): 42.1 µM
GI50 (KM12): 3.8 µM
CC50 (KM12; [18]): 40.4 µM
GI50 (NCI-H522): 4.05 µM
CC50 (NCI-H522; [18]): 42.1 µM
GI50 (DU-145): 11.2 µM
CC50 (DU-145; [18]): 52.4 µM
GI50 (SR): 2.25 µM
CC50 (SR; [18]): 76.7 µM
GI50 [4]: 3.13 µM
CC50 [4, 18]: 58.5 µM
GI50 (NCI-H23): 8.23 µM
LC50 (NCI-H23): 58.7 µM
GI50 (IGROV-1): 7.08 µM
CC50 (IGROV-1; [18]): 63.2 µM
GI50 (NCI-H460): 4.06 µM
LC50 (NCI-H460): 49.4 µM
GI50 (Malme-3M): 6.33 µM
CC50 (Malme-3M; [18]): 44 µM
GI50 [5]: 3.93 µM
CC50 [5, 18]: 40.6 µM
GI50 [6]: 4.8 µM
LC50 (concentration killing 50% of cells) [6]: 80.7 µM
GI50 (MDA-MB-435): 1.47 µM
CC50 (MDA-MB-435; [18]): 39 µM
GI50 (NCI-H226): 13.7 µM
CC50 (NCI-H226; [18]): 90.3 µM
GI50 (A549): 5.02 µM
CC50 (A549; [18]): 52.5 µM
GI50 [7]: 3.6 µM
CC50 [7, 18]: 43.4 µM
GI50 (MDA-MB-468): 2.12 µM
LC50 (MDA-MB-468): 41.6 µM
GI50 [8]: 10.2 µM
LC50 [8]: 46.8 µM
GI50 (SNB-75): 1.63 µM
LC50 (concentration killing 50% of cells) (SNB-75): 38.1 µM
GI50 [9]: 3.05 µM
CC50 [9, 18]: 50.1 µM
GI50 [10]: 3.7 µM
CC50 [10, 18]: 37.3 µM
GI50 (SW-620): 3.42 µM
CC50 (SW-620; [18]): 40.7 µM
GI50 (SK-MEL-2): 2.98 µM
LC50 (SK-MEL-2): 35.6 µM
GI50 (SF-268): 5.68 µM
CC50 (SF-268; [18]): 67.3 µM
GI50 (SNB-19): 5.51 µM
LC50 (SNB-19): 47.2 µM
GI50 [11]: 4.06 µM
LC50 [11]: > 100 µM
GI50 (SK-MEL-28): 4.26 µM
LC50 (SK-MEL-28): 42.8 µM
GI50 [12]: 3.72 µM
CC50 [12, 18]: 45.4 µM
GI50 [13]: 10.3 µM
CC50 [13, 18]: 46.8 µM
GI50 [14]: 4.99 µM
LC50 (concentration causing 50% net cell kill) [14]: > 100 µM
GI50 [15]: 3.6 µM
CC50 [15, 18]: 43 µM
GI50 [16]: 3.05 µM
LC50 [16]: 37.2 µM
GI50 [17]: 5.39 µM
CC50 [17, 18]: 43.2 µM
GI50 (HL-60(TB)): 2.04 µM
CC50 (HL-60(TB); [18]): > 100 µM
